In ChEMBL document CHEMBL1137875, “The identification and optimization of 2,4-diketobutyric acids as flap endonuclease 1 inhibitors” (Bioorg Med Chem Lett, 2004):
pIC50: −log10 of the molar value.

Tests used:
[1] = target: T1, DNA excision repair protein ERCC-5 (Homo sapiens, UniProt P28715); assay: Concentration required for 50% inhibition of Xeroderma pigmentosum G
T1 sequence (P28715 whole entry): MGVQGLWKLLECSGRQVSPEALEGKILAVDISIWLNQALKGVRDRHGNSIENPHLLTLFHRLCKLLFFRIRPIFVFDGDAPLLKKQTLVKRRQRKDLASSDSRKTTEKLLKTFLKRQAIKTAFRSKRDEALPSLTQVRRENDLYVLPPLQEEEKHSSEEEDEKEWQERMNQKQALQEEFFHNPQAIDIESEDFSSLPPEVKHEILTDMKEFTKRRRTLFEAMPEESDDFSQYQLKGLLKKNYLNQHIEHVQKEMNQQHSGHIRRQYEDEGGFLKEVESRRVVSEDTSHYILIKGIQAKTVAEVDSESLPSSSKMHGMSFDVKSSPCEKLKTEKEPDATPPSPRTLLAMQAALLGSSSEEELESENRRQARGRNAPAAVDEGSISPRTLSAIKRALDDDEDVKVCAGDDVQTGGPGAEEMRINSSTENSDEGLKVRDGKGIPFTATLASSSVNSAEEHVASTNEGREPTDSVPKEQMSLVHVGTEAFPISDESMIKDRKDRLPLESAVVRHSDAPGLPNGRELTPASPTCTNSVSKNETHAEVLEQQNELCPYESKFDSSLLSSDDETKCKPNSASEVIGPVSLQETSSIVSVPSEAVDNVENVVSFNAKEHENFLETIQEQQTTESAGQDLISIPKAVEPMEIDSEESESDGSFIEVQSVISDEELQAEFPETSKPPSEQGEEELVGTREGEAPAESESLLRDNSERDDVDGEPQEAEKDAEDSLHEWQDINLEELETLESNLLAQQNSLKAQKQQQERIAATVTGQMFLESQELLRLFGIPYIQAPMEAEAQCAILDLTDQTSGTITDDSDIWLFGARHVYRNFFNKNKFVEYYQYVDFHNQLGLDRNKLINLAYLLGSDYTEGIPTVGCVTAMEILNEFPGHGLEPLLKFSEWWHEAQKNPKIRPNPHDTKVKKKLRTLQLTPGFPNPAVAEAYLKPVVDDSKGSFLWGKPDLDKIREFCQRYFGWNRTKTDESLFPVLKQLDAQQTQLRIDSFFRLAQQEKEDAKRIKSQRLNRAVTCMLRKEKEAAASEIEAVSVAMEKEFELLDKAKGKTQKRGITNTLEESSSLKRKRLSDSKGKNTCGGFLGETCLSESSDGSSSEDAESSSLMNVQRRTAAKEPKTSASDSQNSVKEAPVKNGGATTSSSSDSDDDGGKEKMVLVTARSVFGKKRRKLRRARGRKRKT
Summary of the method: (§1)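 Fluorescence nuclease assay with 5 pmol BVT substrate in buffer at pH 8.0 containing 10 mM MgCl₂, 0.5 mM 2-mercaptoethanol, BSA and circular plasmid. Enzyme was 180 U FEN1 or 50 ng XPG. Reactions ran 90 min at room temperature and were stopped with 0.025% SDS/12.5 mM EDTA. Fluorescence was read at 485 nm excitation/538 nm emission.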

[2] = target: Flap endonuclease 1 (Homo sapiens, UniProt P39748); assay: Concentration required for 50% inhibition of Flap endonuclease-1; summary of the method: as §1
Chain of Flap endonuclease 1 (P39748 whole entry): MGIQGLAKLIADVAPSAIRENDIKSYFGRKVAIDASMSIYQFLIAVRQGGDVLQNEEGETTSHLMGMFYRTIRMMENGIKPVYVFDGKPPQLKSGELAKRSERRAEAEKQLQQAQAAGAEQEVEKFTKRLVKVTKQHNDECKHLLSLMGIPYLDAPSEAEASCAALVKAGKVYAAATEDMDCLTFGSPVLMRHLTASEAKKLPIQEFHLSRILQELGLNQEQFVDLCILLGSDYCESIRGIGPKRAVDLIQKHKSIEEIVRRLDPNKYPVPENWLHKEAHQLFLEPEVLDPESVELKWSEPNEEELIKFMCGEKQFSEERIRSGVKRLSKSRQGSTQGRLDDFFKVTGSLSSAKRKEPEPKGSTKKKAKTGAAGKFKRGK

O=C(O)C(=O)CC(=O)c1ccco1
pIC50 [1]: 4.39 | pIC50 [2]: 4.19

O=C(CC(=O)c1nnn[nH]1)c1ccc(Oc2ccccc2)cc1
pIC50 [1]: 4.01 | pIC50 [2]: 4.20

C=C(CC(=O)c1ccc(Oc2ccccc2)cc1)C(=O)O
pIC50 [1]: < 4.00 | pIC50 [2]: < 4.00

O=C(O)C(=O)Cc1ncc(-c2ccccc2)s1
pIC50 [1]: 4.50 | pIC50 [2]: 4.33

O=C(CC(=O)c1cc(=O)[nH]o1)c1ccc(Oc2ccccc2)cc1
pIC50 [1]: < 4.00 | pIC50 [2]: < 4.00

O=C(O)C(=O)CC(=O)c1ccc(-c2ccccc2)s1
pIC50 [1]: 5.73 | pIC50 [2]: 5.12

COc1ccc(-c2ccc(Cl)c(C(=O)CC(=O)C(=O)O)c2)cc1
pIC50 [1]: 6.24 | pIC50 [2]: 6.72

O=C(O)C(=O)CC(=O)c1ccc(-c2ccc(OC(F)(F)F)cc2)s1
pIC50 [1]: 6.51 | pIC50 [2]: 6.36

O=C(O)C(=O)CC(=O)c1ccc(-c2ccc(Cl)cc2)o1
pIC50 [1]: 6.01 | pIC50 [2]: 4.97

O=C(O)C(=O)CC(=O)c1ccc(-c2ccc(Cl)cc2)cc1Cl
pIC50 [1]: 5.75 | pIC50 [2]: 6.39

O=C(O)C(=O)CC(=O)c1cccs1
pIC50 [1]: 4.41 | pIC50 [2]: 5.00

O=C(O)C(=O)CC(=O)c1cccc(Cl)c1
pIC50 [1]: 4.88 | pIC50 [2]: 5.16

O=C(O)C(=O)CC(=O)c1c(Cl)cccc1Cl
pIC50 [1]: < 4.00 | pIC50 [2]: 4.42

O=C(O)C(=O)CC(=O)c1ccc(-c2ccccc2Cl)o1
pIC50 [1]: 5.73 | pIC50 [2]: 4.91

CC(C)(C)c1ccc(-c2ccc(C(=O)CC(=O)C(=O)O)o2)cc1
pIC50 [1]: 5.50 | pIC50 [2]: 4.87

COc1ccc(-c2cccc(C(=O)CC(=O)C(=O)O)c2)cc1
pIC50 [1]: 5.80 | pIC50 [2]: 5.87

O=C(O)C(=O)CC(=O)c1ccc(Oc2ccccc2)cc1
pIC50 [1]: 5.73 | pIC50 [2]: 5.76

O=C(O)C(=O)CC(=O)c1cccc(-c2ccccc2)c1
pIC50 [1]: 5.49 | pIC50 [2]: 5.44

O=C(O)C(=O)CC(=O)c1cccc(Cl)c1Cl
pIC50 [1]: 4.66 | pIC50 [2]: 4.75

Cc1ccccc1C(=O)CC(=O)C(=O)O
pIC50 [1]: 4.26 | pIC50 [2]: 4.89

O=C(O)C(=O)CC(=O)c1cccc(Oc2ccccc2)c1
pIC50 [1]: 5.26 | pIC50 [2]: 5.14

O=C(O)C(=O)CC(=O)c1ccc(Cl)cc1Cl
pIC50 [1]: 5.01 | pIC50 [2]: 5.26

O=C(O)C(=O)CC(=O)c1cc(Cl)ccc1Cl
pIC50 [1]: 5.15 | pIC50 [2]: 5.74

O=C(O)C(=O)CC(=O)c1cc(-c2ccccc2)ccc1Cl
pIC50 [1]: 5.95 | pIC50 [2]: 6.48

O=C(O)C(=O)CC(=O)c1ccccc1
pIC50 [1]: 4.12 | pIC50 [2]: 4.60

O=C(O)C(=O)CC(=O)c1ccc(-c2ccccc2)cc1
pIC50 [1]: 5.80 | pIC50 [2]: 5.46

O=C(CC(=O)c1nnn[nH]1)c1ccc(-c2ccccc2)cc1
pIC50 [1]: < 4.00 | pIC50 [2]: < 4.00

CCOc1ccc(-c2ccc(C(=O)CC(=O)C(=O)O)o2)cc1
pIC50 [1]: 5.85 | pIC50 [2]: 4.95

COc1ccc(Cn2nnnc2C(=O)CC(=O)c2ccc(-c3ccccc3)cc2)cc1
pIC50 [1]: 4.28 | pIC50 [2]: 4.46

O=C(O)C(=O)CC(=O)c1ccc(-c2ccc(Cl)c(F)c2)s1
pIC50 [1]: 6.05 | pIC50 [2]: 6.24

O=C(O)C(=O)CC(=O)c1ccccc1Cl
pIC50 [1]: 4.42 | pIC50 [2]: 5.45

O=C(O)C(=O)CC(=O)c1ccccc1F
pIC50 [1]: 4.11 | pIC50 [2]: 4.84

O=C(c1ccc(Oc2ccccc2)cc1)c1ncc2cccnc2c1O
pIC50 [1]: < 4.00 | pIC50 [2]: 4.54

O=C(O)C(=O)CC(=O)c1ccc(Cl)cc1
pIC50 [1]: 4.90 | pIC50 [2]: 4.71

O=C(O)C(=O)CC(=O)c1ccc(-c2ccccc2)o1
pIC50 [1]: 5.74 | pIC50 [2]: 5.78
